Diaph inh CS – diaphorase inhibitors and chemical oxidizers, primary screen, counter-screen for diaphorase-coupled primary assays, biochemical, uHTS, resorufin fluorescence. diaphorase resazurin-to-resorufin fluorescence, NADH, 16 min; bacterial (C. kluyveri) enzyme, not human. inhibition, % at 20 µM. 190,000 tested, 0.69% active. AID 1217, 2008;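 active means primary screen inhibition at 20 µM above a set limit, cut at about 50% in these data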;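 further: plate controls were DMSO with full reaction for no effect and wells lacking NADH for full effect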
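Assay system: diaphorase enzyme from Clostridium kluyveri. Quantity: enzyme working solution with 0.14 U/mL diaphorase. Schedule: reaction incubation of 16 min at room temperature. Technique: resorufin fluorescence, excitation 544 nm, emission 590 nm. Controls: No-NADH positive control and DMSO neutral control.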
Diaphorase act – compounds boosting diaphorase resazurin reduction – biochemical, uHTS, resorufin fluorescence, counter-screen for diaphorase-coupled primary assays, primary screen; Diaphorase/resazurin coupled assay, 16 min; active compounds read high; 1 = vehicle wells, 0 = NADH-free wells; 190,000 tested, 0.005% active; activation factor at 20 µM;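 active means diaphorase activity raised at least twofold by the compound at 20 µM; inactive means activation factor below 2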
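System – purified diaphorase enzyme from Clostridium kluyveri · Input – enzyme 0.07 U/mL final · Also added – final NADH 0.114 mM, resazurin 0.1 mM · Measured by – fluorescence of resorufin, 544 nm excitation, 590 nm emission · Timing – 16 min enzyme reaction, ambient temperature · Measure – resorufin increase flagging diaphorase activators or reducers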
Lmaj promast – Leishmania major promastigote growth inhibition, primary screen | 200,000 tested, 9% active | AID 1063, 2008 | Leishmania major promastigotes, resazurin fluorescence viability | inhibition, % at 10 µM; in the data active means inhibition above about 50%;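 further: promastigotes grown with compound for 44 hours at 28 °C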
KCC2 mod – KCC2 cotransporter modulators, thallium flux, primary screen, cell-based, HEK293 KCC2, FluoZin-2 fluorescence, MLSMR. KCC2 cells, thallium flux FluoZin-2 fluorescence. Solute carrier family 12 member 5 (Homo sapiens), Q9H2X9. B-score of Tl+ flux slope (higher = more flux/activation; lower = inhibition) at 10 µM. 190,000 tested, 2.2% active. AID 1456, 2008;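 active means thallium flux slope and its plate-corrected score both differing from the plate sample mean at a set confidence after two filtering rounds, in either direction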;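 further: slope of fluorescence scaled to starting intensity during 10 to 20 s after thallium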
ROMK primary – ROMK potassium channel modulators, primary screen, cell-based, thallium flux, MLSMR library. ATP-sensitive inward rectifier potassium channel 1 (Homo sapiens), P48048. Tet-inducible ROMK, thallium flux fluorescence; actives lie on both sides. B-score at 10 µM. 130,000 tested, 2% active. AID 1918, 2009;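 active means signal ratio slope over the read window, or its plate-corrected B-score, at least 3 SD from the plate mean, either direction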;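 further: B-score of the F/F0 ratio slope over 7 to 12 s after thallium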
WT yeast gro inh – growth inhibition of WT strain, primary screen, mitochondrial fusion inhibitor project, WT and mutant strains, chemical genetic | inhibition, % at 10 µM | AID 1362, 2008 | 190,000 tested, 2.1% active | mitochondrial fusion phenotypic screen; in the data active means inhibition above about 58%; tested in S. cerevisiae
An asterisk follows results filed as active; i = inactive; . = not tested or not shown. Compounds with a hit are over-represented: about 12% of the library has one in this group of screens.

SMILES | Diaph inh CS | Diaphorase act | Lmaj promast | KCC2 mod | ROMK primary | WT yeast gro inh
O=C(CN1CCCC1)Nc1ccc(OCc2ccccc2)cc1 | 10.6 | 0.9 | -2.1 | 0.665 | -2.08 | -13.5
COc1cccc(C2C3=C(CC(C)(C)CC3=O)Nc3cc4c(cc32)OCO4)c1 (configuration not stated) | 26.6 | 0.7 | 100.0* | -0.969 | . | -5.7
CC(C)OCCCN1C(=O)c2[nH]nc(-c3ccccc3O)c2C1c1cccc(Cl)c1 (configuration not stated) | 23.2 | 0.8 | 70.3* | 0.336 | . | 8.7
CCOC(=O)C1=C(O)/C(=C\c2cc(C)n(-c3ccccc3F)c2C)N=C1C | 4.4 | 1 | 35.5 | -0.211 | 1.85 | .
CCC(C)NC(=O)C1CCCN1S(=O)(=O)c1ccc(Cl)cc1 (configuration not stated) | 2.9 | 1 | 0.0 | 0.327 | . | 15.3
CC(OCCN1CCCC1)(c1ccc(F)cc1)c1ccc(F)cc1 | 9.8 | 0.9 | 100.1* | . | -1.23 | 17.9
Cc1cccc(CNc2ncc(-c3cccc([N+](=O)[O-])c3)n2C)c1 | 26.5 | 0.7 | 16.7 | -0.00928 | -1.21 | -2.8
CCOC(=O)C1=c2/c(=C/c3ccncc3)c(N)c(C(=O)OC)n2C(=O)C(c2ccncc2)S1 (configuration not stated) | 12.7 | 0.9 | 55.7* | -0.346 | 1.28 | 11.5
CC(C)Cn1c(N)c(C(=O)COC(=O)c2cc(C(F)(F)F)nc3ccccc23)c(=O)n(C)c1=O | 30.6 | 0.7 | 17.3 | 0.391 | 0.633 | 56.4
CC1CCCCN1C/C=C/c1ccccc1[N+](=O)[O-] (configuration not stated) | 7.8 | 0.9 | 85.2* | -0.749 | 0.228 | -16.4
O=C(Cc1ccc(Cl)cc1)Nc1ccc(Br)cc1 | 11.9 | 0.9 | -7.3 | 0.727 | -0.361 | 3.4
O=C(c1ccccc1F)N1CCc2ccccc21 | 9.7 | 0.9 | -5.2 | . | -0.525 | .
CC(C)N1CC(C(=O)O)CC1=O (configuration not stated) | 7.2 | 0.9 | -1.4 | 0.331 | . | -4.6
CC(C)CC(=O)NC1(C(F)(F)F)C(=O)N(Cc2ccccc2)C2=C1C(=O)CC(C)(C)C2 (configuration not stated) | 8.2 | 0.9 | 26.2 | 0.0567 | . | 8.8
COc1ccc(-c2nnc(SC(C)C(=O)NCc3ccc4c(c3)OCO4)n2Cc2ccco2)cc1 (configuration not stated) | 15.8 | 0.8 | 32.5 | -0.0339 | -0.00267 | -5.0
COc1cc(C(=O)NC(=S)Nc2ccc([N+](=O)[O-])cc2C)cc(OC)c1OC | 13.9 | 0.9 | 37.9 | 1.49 | . | 0.1
COc1cc(CCC(=O)OCC(=O)Nc2c(C)cc(C)cc2C)cc(OC)c1OC | 14.7 | 0.9 | -3.3 | -0.143 | 1.08 | -23.5
CC(CCc1ccccc1)NC(=O)C1CCN(S(=O)(=O)c2cnc[nH]2)CC1 (configuration not stated) | 8.0 | 0.9 | -2.4 | -0.689 | 0.607 | 3.1
COc1ccc(Cl)cc1N(CC(=O)Nc1cccc(SC)c1)S(C)(=O)=O | 21.6 | 0.8 | 61.5* | . | 0.608 | -25.2
CCOC(=O)CSc1snnc1-c1ccccc1 | 6.8 | 0.9 | -3.2 | 0.0591 | -0.109 | -6.5
Cc1cccc(-c2cc(C(=O)Nc3ccc4c(c3)OCCO4)c3ccccc3n2)c1 | 11.0 | 0.9 | 23.3 | 0.0113 | . | -2.5
CC(=O)c1ccccc1OCCOCCOCCOc1ccccc1C(C)=O | 12.7 | 0.9 | -4.4 | -1.41 | . | -16.4
CCC(OC(=O)c1nsc(Cl)c1Cl)C(=O)NC(C)(C)CC (configuration not stated) | 46.8 | 0.5 | -8.5 | -0.0508 | 0.536 | -15.4
Oc1ccccc1-c1nc(NCc2cccnc2)c2ccccc2n1 | . | . | . | 0.589 | 0.0425 | .
CN1CCc2c(C#N)c(N3CCCCC3)nc(NCc3ccccc3)c2C1 | 16.9 | 0.8 | 78.4* | . | -0.756 | 1.5
SMILES | Diaph inh CS | Diaphorase act | Lmaj promast | KCC2 mod | ROMK primary | WT yeast gro inh
N#C/C(=C\c1cc([N+](=O)[O-])ccc1Cl)C(N)=O | 5.0 | 0.9 | -8.9 | 0.296 | -0.621 | -21.7
Cc1oc2cc(O)ccc2c(=O)c1-c1ccccc1 | 1.9 | 1 | 8.3 | -0.862 | 0.0112 | -5.3
CCN(CC)CCn1nc2c3c(cccc3c1=O)-c1ccccc1-2 | -14.3 | 1.1 | 100.3* | -0.0999 | -0.313 | 25.0
COCCCN1C(=O)c2[nH]nc(-c3ccccc3O)c2C1c1ccc(Cl)cc1 (configuration not stated) | 16.5 | 0.8 | 66.2* | -0.0791 | 0.014 | -4.9
N#Cc1ccccc1CSc1ccc(-c2nc3ccccc3[nH]2)cn1 | 13.9 | 0.9 | 21.6 | . | . | 1.4
Cc1nnc(NC(=O)c2sc3nc(-c4cccs4)cc(C(F)(F)F)c3c2N)s1 | 7.9 | 0.9 | -2.6 | -0.741 | . | 70.5*
COc1cnc(-c2ccccn2)nc1Sc1ccc(F)cc1 | -20.0 | 1.2 | 93.8* | -0.673 | 0.265 | 67.8*
CN(C)CCNc1ncnc2c1sc1nc(N3CCCC3)c3c(c12)CC(C)(C)OC3 | . | . | . | -0.529 | -0.0869 | .
COc1ccc(Cl)cc1N(CC(=O)N/N=C/c1ccc(OC(C)C)cc1)S(=O)(=O)c1ccc(C)c([N+](=O)[O-])c1 | 5.2 | 0.9 | 98.1* | 0.696 | -0.375 | -18.9
CCC(C)NCCCOc1ccc(Cl)cc1C(C)(C)C (configuration not stated) | 10.7 | 0.9 | 99.7* | 0.862 | 0.228 | 26.7
CCc1nc(SCC(=O)c2cccc([N+](=O)[O-])c2)n[nH]1 | 6.0 | 0.9 | 61.4* | 0.0612 | -0.00943 | -15.6
CCC(C)(C)n1nnnc1C(c1ccccc1)N1CCN(Cc2ccccc2)CC1 (configuration not stated) | 19.6 | 0.8 | 8.4 | -0.851 | -1.07 | 0.4
O=c1c2ccccc2[nH]c(=S)n1CCN1CCN(Cc2ccccc2)CC1 | 24.2 | 0.8 | 11.8 | 15.2* | -0.0356 | -3.9
COc1cccc(NC(=O)CC2COc3ccccc3O2)c1 (configuration not stated) | 0.9 | 1 | 56.5* | 0.254 | 0.399 | -8.8
C=CCC(CC=C)(NC(=O)c1cccc(C)c1)c1ccccc1 | -4.2 | 1 | 68.4* | 0.398 | . | 13.8
Cc1nonc1OCCNCCNc1ccc([N+](=O)[O-])cc1Cl | -2.8 | 1 | 87.1* | -1.31 | -3.01 | 15.9
Cc1ccc(C(=O)CSc2cnc3ccccc3n2)cc1C | 16.6 | 0.8 | -4.2 | 0.00925 | -0.488 | 46.5
Clc1ccc2oc(-c3ccccc3)cc(=NCCCN3CCOCC3)c2c1 | -18.3 | 1.2 | 99.3* | -0.828 | . | 63.4*
COc1ccc(CNc2nc(NCc3ccc(OC)c(OC)c3)n(C(=O)c3cccs3)n2)cc1OC | 25.4 | 0.7 | 96.8* | . | -0.969 | 14.9
C/C(=N\NC(=O)COc1ccccc1-c1ccccc1)c1ccccn1 | 6.9 | 0.9 | 100.3* | -0.473 | -0.772 | 71.8*
CCn1c(SCC(=O)Nc2ccccc2OC)nnc1-c1cnccn1 | 8.6 | 0.9 | 5.3 | -0.703 | . | -2.1
